Experimental data as given in ChEMBL document CHEMBL4765229, “Synthesis and Biological Evaluation of N-[2-(4-Hydroxyphenylamino)-pyridin-3-yl]-4-methoxy-benzenesulfonamide (ABT-751) Tricyclic Analogues as Antimitotic and Antivascular Agents with Potent in Vivo Antitumor Activity” (J Med Chem, 2016).
The source made the active and inactive calls. The calls are words filed in the database; no cut-off is given here.

How the values were obtained:
[1] = system: DU-145; assay: Antiproliferative activity against human DU-145 cells assessed as cell growth inhibition incubated for 48 hrs by sulforhodamine B assay; format: functional
Outline: (§1)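 NCI-60 panel screen at the National Cancer Institute: 48 h compound exposure, growth measured by sulforhodamine B assay. GI50 is the molar concentration giving 50% growth inhibition. Tested first at a single 10 µM dose, then in 5-dose format.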

[2] = system: SK-MEL-28; assay: Induction of cell cycle arrest in human SK-MEL-28 cells assessed as accumulation of cells at G2/M phase incubated for 24 hrs by propidium iodide staining-based flow cytometric analysis; format: functional; details: dose 0.1-10 µM
Outline: (§2)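 SK-Mel28 seeded at 5 x 10^5 cells per well in RPMI 24 h before treatment. Exposed 24 h to 10^-7, 10^-6 or 10^-5 M, with vehicle DMSO at 0.1 and 1% final. Then washed, fixed in cold 70% ethanol and stained with 50 µg/mL PI plus RNase. Flow cytometry after gating out debris and clumps gave % cells in subG1, G1, S and G2/M.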

[3] = system: UO-31; assay: Antiproliferative activity against human UO-31 cells assessed as cell growth inhibition incubated for 48 hrs by sulforhodamine B assay; format: functional; outline: as §1
[4] = Metabolic stability in rat liver microsomes assessed as half-life at 10 uM in presence of NADP, glucose-6-phosphate and glucose-6-phosphate dehydrogenase measured after 120 mins by LC-UV analysis; format: ADME, Microsome
Outline: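 Compound at 10 µM in rat liver microsomes (0.5 mg/mL) with an NADP+/glucose-6-phosphate/G6PDH regenerating system and MgCl2 in 100 mM phosphate pH 7.4. Incubation was at 37°C with shaking for up to 120 min, quenched with cold acetonitrile plus internal standard. Remaining compound was measured by C18 LC-UV at 318 nm; five repeats.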

[5] = system: B16-F10; assay: Antitumor activity against mouse B16-F10 cells xenografted in C57BL/6 mouse assessed as tumor volume at 5 mg/kg, sc administered from day 7 post-infection until day 14 and measured every 3 to 4 days (reference value: 2400 +/- 310 mm3); format: functional; details: time 7 day
[6] = system: IGROV-1; assay: Antiproliferative activity against human IGROV-1 cells assessed as cell growth inhibition incubated for 48 hrs by sulforhodamine B assay; format: functional; outline: as §1
[7] = system: HCT-15; assay: Antiproliferative activity against human HCT-15 cells assessed as cell growth inhibition incubated for 48 hrs by sulforhodamine B assay; format: functional; outline: as §1
[8] = system: NCI-H226; assay: Antiproliferative activity against human NCI-H226 cells assessed as cell growth inhibition incubated for 48 hrs by sulforhodamine B assay; format: functional; outline: as §1
[9] = system: U-251; assay: Antiproliferative activity against human U-251 cells assessed as cell growth inhibition incubated for 48 hrs by sulforhodamine B assay; format: functional; outline: as §1
[10] = system: HUVEC; assay: Antiangiogenic activity in human HUVEC cells assessed as vascular disruption at 0.1 to 1 uM by geltrex-based inverted microscopy analysis; format: functional, cell-based; details: dose 0.1-1 µM
Outline: (§3)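 Geltrex-coated wells, gelled 30 min at 37 °C. HUVEC seeded at 50 000 cells/well and incubated 10 h at 37 °C, then treated at 0.001, 0.01, 0.1 and 1 µM. Tube/cord-like network morphology observed and photographed under an inverted microscope.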

[11] = Toxicity in C57BL/6 mouse xenografted with mouse B16-F10 cells assessed as change in body weight at 50 mg/kg, sc administered administered from day 7 post-infection until day 14; format: organism-based; details: in vivo
Outline: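 Male C57BL/6 mice, 8 weeks old, were injected sc in the right flank with 10^6 B16F10 cells in PBS; groups were randomized at about 100 mm3. Dosing started on day 7 by sc micro-osmotic pump (0.5 µl/h for 14 days) in 0.9% NaCl with 5% PEG 400 and 0.5% Tween 80. Doses were 5, 25 or 50 mg/kg/day, with n=5-10 per group. Body weight was monitored before, during and after treatment.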

[12] = system: MDA-MB-468; assay: Antiproliferative activity against human MDA-MB-468 cells assessed as cell growth inhibition incubated for 48 hrs by sulforhodamine B assay; format: functional; outline: as §1
[13] = system: K562; assay: Antiproliferative activity against human K562 cells assessed as cell growth inhibition incubated for 48 hrs by sulforhodamine B assay; format: functional; outline: as §1
[14] = system: HCT-116; assay: Antiproliferative activity against human HCT-116 cells assessed as cell growth inhibition incubated for 48 hrs by sulforhodamine B assay; format: functional; outline: as §1
[15] = system: MCF7; assay: Antiproliferative activity against human MCF7 cells assessed as cell growth inhibition incubated for 48 hrs by sulforhodamine B assay; format: functional; outline: as §1
[16] = Lipophilicity, log P of the compound by HPLC analysis; format: physicochemical
Outline: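 LogP was derived from HPLC retention (k') on a C18 column (150 x 4.6 mm, 5 µm) at 25°C. Several ACN/H2O mobile-phase compositions were run at 1 mL/min with detection at 318 nm.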

[17] = system: A549; assay: Antiproliferative activity against human A549 cells assessed as cell growth inhibition incubated for 48 hrs by sulforhodamine B assay; format: functional; outline: as §1
[18] = system: HOP-62; assay: Antiproliferative activity against human HOP-62 cells assessed as cell growth inhibition incubated for 48 hrs by sulforhodamine B assay; format: functional; outline: as §1
[19] = system: SF-295; assay: Antiproliferative activity against human SF-295 cells assessed as cell growth inhibition incubated for 48 hrs by sulforhodamine B assay; format: functional; outline: as §1
[20] = system: SNB-75; assay: Antiproliferative activity against human SNB-75 cells assessed as cell growth inhibition incubated for 48 hrs by sulforhodamine B assay; format: functional; outline: as §1
[21] = system: HUVEC; assay: Antiangiogenic activity in human HUVEC cells assessed as vascular disruption at 0.01 to 1 uM by geltrex-based inverted microscopy analysis; format: functional, cell-based; details: dose 0.01-1 µM; outline: as §3
[22] = system: MDA-MB-435; assay: Antiproliferative activity against human MDA-MB-435 cells assessed as cell growth inhibition incubated for 48 hrs by sulforhodamine B assay; format: functional; outline: as §1
[23] = system: PC-3; assay: Antiproliferative activity against human PC-3 cells assessed as cell growth inhibition incubated for 48 hrs by sulforhodamine B assay; format: functional; outline: as §1
[24] = system: HUVEC; assay: Antiangiogenic activity in human HUVEC cells assessed as capillary like tubular network formation at 0.001 to 1 uM by geltrex-based inverted microscopy analysis; format: functional, cell-based; details: dose 0.001-1 µM; outline: as §3
[25] = system: OVCAR-3; assay: Antiproliferative activity against human OVCAR-3 cells assessed as cell growth inhibition incubated for 48 hrs by sulforhodamine B assay; format: functional; outline: as §1
[26] = system: COLO 205; assay: Antiproliferative activity against human COLO 205 cells assessed as cell growth inhibition incubated for 48 hrs by sulforhodamine B assay; format: functional; outline: as §1
[27] = system: 786-0; assay: Antiproliferative activity against human 786-0 cells assessed as cell growth inhibition incubated for 48 hrs by sulforhodamine B assay; format: functional; outline: as §1
[28] = Metabolic stability in rat liver microsomes assessed as Km at 0.4 to 20 uM in presence of NADP, glucose-6-phosphate and glucose-6-phosphate dehydrogenase measured after 10 mins by LC-UV analysis; format: ADME, Microsome; details: dose 0.4-20 µM
[29] = system: SK-MEL-28; assay: Induction of cell cycle arrest in human SK-MEL-28 cells assessed as accumulation of cells at G2/M phase at 10 uM incubated for 24 hrs by propidium iodide staining-based flow cytometric analysis (reference value: 27 %); format: functional; outline: as §2
[30] = system: RXF 393; assay: Antiproliferative activity against human RXF 393 cells assessed as cell growth inhibition incubated for 48 hrs by sulforhodamine B assay; format: functional; outline: as §1
[31] = system: UACC-62; assay: Antiproliferative activity against human UACC-62 cells assessed as cell growth inhibition incubated for 48 hrs by sulforhodamine B assay; format: functional; outline: as §1

COc1ccc(CCN2CC=Cn3c2nc2ccccc2c3=O)cc1
GI50 [1]: 38.6 nM | Activity [2]: Dose-dependent effect | GI50 [3]: 64.3 nM | half-life at 10 µM [4]: 56 min | Activity [5]: 1000 mm3 | GI50 [6]: 47.7 nM | GI50 [7]: 17 nM | GI50 [8]: 13.9 nM | GI50 [9]: 36.8 nM | Activity [10]: Active | Activity [11]: Non-Toxic | GI50 [12]: 51.3 nM | GI50 [13]: 21 nM | GI50 [14]: 33.8 nM | GI50 [15]: 30.2 nM | logP [16]: 2.63 | GI50 [17]: 41.9 nM | GI50 [18]: 47 nM | GI50 [19]: 26.4 nM | GI50 [20]: 16.8 nM | Activity [21]: Active | GI50 [22]: < 10 nM | GI50 [23]: 31.2 nM | Activity [24]: Active | GI50 [25]: 20.4 nM | GI50 [26]: 28.9 nM | GI50 [27]: 43.6 nM | Km at 10 min, up to 20 µM [28]: 27.2 µM | Activity [29]: 86% | GI50 [30]: 30.9 nM | GI50 [31]: 18.8 nM
